The values below come from ChEMBL document CHEMBL5046221, “Identification of Pyrimidine-Based Lead Compounds for Understudied Kinases Implicated in Driving Neurodegeneration” (J Med Chem, 2022).

Data set [1] addresses T1, Serine/threonine-protein kinase TBK1 (Homo sapiens, UniProt Q9UHD2).
T1 sequence (Q9UHD2 whole entry): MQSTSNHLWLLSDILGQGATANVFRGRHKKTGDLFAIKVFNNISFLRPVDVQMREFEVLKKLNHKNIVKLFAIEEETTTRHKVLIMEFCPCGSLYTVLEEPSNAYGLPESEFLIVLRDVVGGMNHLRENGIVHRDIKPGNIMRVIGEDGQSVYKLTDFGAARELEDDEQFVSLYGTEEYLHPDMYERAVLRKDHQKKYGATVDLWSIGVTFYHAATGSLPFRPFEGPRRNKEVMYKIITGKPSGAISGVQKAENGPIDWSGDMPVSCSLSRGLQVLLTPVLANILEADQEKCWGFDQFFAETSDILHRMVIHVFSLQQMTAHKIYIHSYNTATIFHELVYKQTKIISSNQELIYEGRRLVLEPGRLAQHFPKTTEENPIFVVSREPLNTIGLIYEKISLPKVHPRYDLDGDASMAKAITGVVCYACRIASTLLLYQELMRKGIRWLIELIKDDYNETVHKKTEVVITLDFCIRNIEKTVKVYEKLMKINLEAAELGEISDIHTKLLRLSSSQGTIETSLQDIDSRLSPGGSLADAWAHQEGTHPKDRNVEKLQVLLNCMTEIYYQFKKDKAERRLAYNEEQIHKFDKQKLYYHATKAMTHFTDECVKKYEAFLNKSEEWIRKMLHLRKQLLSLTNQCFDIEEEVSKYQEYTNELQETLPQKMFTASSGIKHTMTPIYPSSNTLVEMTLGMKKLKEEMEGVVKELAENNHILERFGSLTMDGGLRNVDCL
Description: Displacement of tracer K5 from NLuc fused TBK1 (unknown origin) expressed in HEK293 cells by NanoBRET assay. It counts as cell-based. The essentials: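 HEK293 cells grown in DMEM with 10% FBS at 37 °C, 5% CO2. NanoBRET assay run in dose–response per manufacturer's protocol with tracer K-5 at 0.5 μM. SEM calculated for assays run more than once.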

In data set [2] the target is T2, MAP/microtubule affinity-regulating kinase 4 (Homo sapiens, UniProt Q96L34).
T2 sequence (Q96L34 whole entry): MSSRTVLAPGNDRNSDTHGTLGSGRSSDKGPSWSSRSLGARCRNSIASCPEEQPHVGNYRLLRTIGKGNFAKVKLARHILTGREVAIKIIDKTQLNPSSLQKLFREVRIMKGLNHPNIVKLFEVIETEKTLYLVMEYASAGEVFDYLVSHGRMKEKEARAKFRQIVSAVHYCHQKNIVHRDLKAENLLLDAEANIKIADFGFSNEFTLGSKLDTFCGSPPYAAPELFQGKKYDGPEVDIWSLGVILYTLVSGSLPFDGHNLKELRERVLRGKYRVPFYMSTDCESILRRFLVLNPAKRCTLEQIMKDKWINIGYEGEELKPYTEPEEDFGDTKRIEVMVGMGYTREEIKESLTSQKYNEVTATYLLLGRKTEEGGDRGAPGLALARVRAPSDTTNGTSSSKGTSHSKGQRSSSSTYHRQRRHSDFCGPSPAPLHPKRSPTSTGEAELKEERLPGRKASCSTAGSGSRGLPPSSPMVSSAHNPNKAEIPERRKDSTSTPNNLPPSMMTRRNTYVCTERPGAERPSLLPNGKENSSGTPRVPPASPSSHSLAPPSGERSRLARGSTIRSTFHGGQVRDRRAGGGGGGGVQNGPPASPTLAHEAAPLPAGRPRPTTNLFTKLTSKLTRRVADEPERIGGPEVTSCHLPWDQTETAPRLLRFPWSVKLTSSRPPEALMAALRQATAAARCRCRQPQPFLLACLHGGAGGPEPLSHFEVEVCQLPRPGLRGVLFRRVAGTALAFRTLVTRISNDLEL
Description: Displacement of tracer K5 from NLuc fused MARK4 (unknown origin) expressed in HEK293 cells by NanoBRET assay. It counts as cell-based.

For data set [3], the target named is T3, NUAK family SNF1-like kinase 1 (Homo sapiens, UniProt O60285).
T3 sequence (O60285 whole entry): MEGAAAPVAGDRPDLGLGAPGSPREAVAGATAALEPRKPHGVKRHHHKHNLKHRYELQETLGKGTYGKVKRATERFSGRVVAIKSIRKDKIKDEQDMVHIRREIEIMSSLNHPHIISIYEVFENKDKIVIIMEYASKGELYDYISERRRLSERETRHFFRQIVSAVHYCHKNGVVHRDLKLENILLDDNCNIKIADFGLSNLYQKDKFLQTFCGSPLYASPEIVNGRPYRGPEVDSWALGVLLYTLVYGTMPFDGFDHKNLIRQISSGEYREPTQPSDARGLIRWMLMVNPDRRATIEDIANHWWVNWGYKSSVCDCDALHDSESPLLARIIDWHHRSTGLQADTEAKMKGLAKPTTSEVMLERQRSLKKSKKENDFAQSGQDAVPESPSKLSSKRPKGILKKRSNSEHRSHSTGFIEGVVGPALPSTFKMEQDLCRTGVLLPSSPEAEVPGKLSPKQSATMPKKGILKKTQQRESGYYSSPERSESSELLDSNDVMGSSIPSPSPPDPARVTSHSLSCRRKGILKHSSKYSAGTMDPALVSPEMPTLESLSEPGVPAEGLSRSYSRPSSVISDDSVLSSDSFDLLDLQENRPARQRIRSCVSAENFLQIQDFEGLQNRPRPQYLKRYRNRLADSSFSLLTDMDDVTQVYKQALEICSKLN
Put plainly: Inhibition of recombinant human ARK5 (2 to end residues) using KKKVSRSGLYRSPSMPENLNRPR as substrate incubated for 40 mins in presence of [gamma-33ATP] by scintillation counting based radiometry assay. In outline:
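Eurofins radiometric enzymatic assay with ATP at Km for each kinase. IC50 was derived from a 9-point dose–response curve run in duplicate.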

For data set [4], the target named is Aurora kinase B (Homo sapiens) (UniProt Q96GD4). Put plainly: Inhibition of full length recombinant human AURKB using AKRRRLSSLRA as substrate at 1 uM incubated for 40 mins in presence of [gamma-33P-ATP] by radiometric scintillation assay relative to control. The essentials:
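Eurofins radiometric kinase assay with ATP at Km for each kinase. Compound was tested at a single 1 μM concentration in duplicate, and the result is reported as percent of control.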

A short description of data set [5]: Effective permeability in PBS at 7.4 incubated for 5 hrs by PAMPA analysis. It counts as ADME. Conditions: pH 7.4, 5 h. The essentials:
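PAMPA: DMSO stocks were diluted in PBS pH 7.4 and placed in the donor compartment, with PBS pH 7.4 in the acceptor, for 5 h. Both compartments were quantified by CLND against a calibration curve, with background nitrogen correction. Effective permeability was calculated from donor and acceptor concentrations using measured rather than assumed solubility.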

The target of data set [6] is High affinity nerve growth factor receptor (Homo sapiens, UniProt P04629). Put plainly: Inhibition of human TrkA (440 to end residues) using KKKSPGEYVNIEFG as substrate measured after 40 mins in presence of [gamma33P]ATP by scintillation counting method. The essentials: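 Eurofins radiometric kinase assay run at ATP equal to Km for each kinase. 9-point dose–response in duplicate gives the IC50.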
Chain of High affinity nerve growth factor receptor (P04629 whole entry): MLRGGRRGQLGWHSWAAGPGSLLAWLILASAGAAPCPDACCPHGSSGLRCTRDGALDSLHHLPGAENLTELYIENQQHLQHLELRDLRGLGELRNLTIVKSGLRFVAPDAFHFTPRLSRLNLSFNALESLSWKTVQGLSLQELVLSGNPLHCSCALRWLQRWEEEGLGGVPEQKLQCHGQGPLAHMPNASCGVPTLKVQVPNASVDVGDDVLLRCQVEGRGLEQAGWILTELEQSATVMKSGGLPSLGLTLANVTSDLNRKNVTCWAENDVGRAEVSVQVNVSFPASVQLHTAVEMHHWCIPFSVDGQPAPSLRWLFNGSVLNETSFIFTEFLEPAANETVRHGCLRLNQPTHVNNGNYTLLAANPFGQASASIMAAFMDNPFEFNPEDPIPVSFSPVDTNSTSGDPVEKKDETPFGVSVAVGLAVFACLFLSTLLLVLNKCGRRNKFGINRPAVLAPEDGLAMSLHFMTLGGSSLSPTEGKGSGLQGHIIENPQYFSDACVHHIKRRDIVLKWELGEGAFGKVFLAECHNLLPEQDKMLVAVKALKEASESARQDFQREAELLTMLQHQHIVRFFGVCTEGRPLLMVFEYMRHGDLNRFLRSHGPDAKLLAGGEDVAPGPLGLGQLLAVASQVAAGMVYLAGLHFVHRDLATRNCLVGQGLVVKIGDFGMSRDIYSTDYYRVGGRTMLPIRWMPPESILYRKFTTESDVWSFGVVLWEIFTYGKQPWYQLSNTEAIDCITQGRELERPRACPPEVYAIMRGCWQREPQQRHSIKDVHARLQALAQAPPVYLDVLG

pIC50: −log10 of the molar value. Bounds are passed on as bounds.

Chain of Aurora kinase B (Homo sapiens) (Q96GD4 whole entry): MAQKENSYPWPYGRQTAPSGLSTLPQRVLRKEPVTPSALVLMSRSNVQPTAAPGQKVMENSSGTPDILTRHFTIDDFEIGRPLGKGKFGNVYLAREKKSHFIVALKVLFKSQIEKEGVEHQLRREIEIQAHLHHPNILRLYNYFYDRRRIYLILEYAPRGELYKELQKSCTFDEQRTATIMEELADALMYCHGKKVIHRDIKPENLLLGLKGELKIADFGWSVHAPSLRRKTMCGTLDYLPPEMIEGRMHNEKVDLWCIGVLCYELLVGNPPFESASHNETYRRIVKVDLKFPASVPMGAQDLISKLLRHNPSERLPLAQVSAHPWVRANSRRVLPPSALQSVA

As for `c1cc(CN2CCOCC2)cc(Nc2nccc(NCCc3cnc[nH]3)n2)c1`, the figures for the pIC50 in data set [1], in data set [2] and in data set [3] were under 5.00, under 5.00 and 6.75, respectively. Further, the % control in data set [4] worked out at 5%. Further, the Peff in data set [5] is 1.66 10^-7 cm/s.

Take `NS(=O)(=O)c1ccc(CNc2nc(Nc3cccc(CN4CCOCC4)c3)ncc2C2CC2)cc1`: the values for the pIC50 in data set [6], in data set [1] and in data set [2] were 6.82, 5.69 and under 5.00, respectively. Further, the % control in data set [4] is 51%. In addition, the Peff in data set [5] is 7.09 10^-7 cm/s.

Consider `NS(=O)(=O)c1ccc(CNc2nc(Nc3cccc(NC(=O)N4CCCC4)c3)ncc2Br)cc1`, for which the pIC50 was 6.55 in data set [6], 5.21 in data set [1], under 5.00 in data set [2] and 6.50 in data set [3]. In data set [4], the % control was found to be 6%. Moreover, in data set [5] (BLD = below limit of detection), the Peff entry is recorded as “Bld”.

`NS(=O)(=O)c1ccc(CNc2nc(Nc3cccc(CN4CCOCC4)c3)ncc2Br)cc1`: the pIC50 in data set [6] is 6.80; in data set [1], under 5.00; in data set [2], under 5.00; in data set [3] it was 6.77. Also, in data set [4], the % control worked out at 7%. In data set [5] (BLD = below limit of detection), the Peff result is reported as “Bld”.
